SMILES strings stand for the structures. Active and inactive are the calls of the source. No cut-off for these calls is given here. Where only a bound is given, the exact number is not on record here.

One assay concerns the target T1, Protein ENL (Homo sapiens, UniProt Q03111).
T1 sequence (Q03111 whole entry): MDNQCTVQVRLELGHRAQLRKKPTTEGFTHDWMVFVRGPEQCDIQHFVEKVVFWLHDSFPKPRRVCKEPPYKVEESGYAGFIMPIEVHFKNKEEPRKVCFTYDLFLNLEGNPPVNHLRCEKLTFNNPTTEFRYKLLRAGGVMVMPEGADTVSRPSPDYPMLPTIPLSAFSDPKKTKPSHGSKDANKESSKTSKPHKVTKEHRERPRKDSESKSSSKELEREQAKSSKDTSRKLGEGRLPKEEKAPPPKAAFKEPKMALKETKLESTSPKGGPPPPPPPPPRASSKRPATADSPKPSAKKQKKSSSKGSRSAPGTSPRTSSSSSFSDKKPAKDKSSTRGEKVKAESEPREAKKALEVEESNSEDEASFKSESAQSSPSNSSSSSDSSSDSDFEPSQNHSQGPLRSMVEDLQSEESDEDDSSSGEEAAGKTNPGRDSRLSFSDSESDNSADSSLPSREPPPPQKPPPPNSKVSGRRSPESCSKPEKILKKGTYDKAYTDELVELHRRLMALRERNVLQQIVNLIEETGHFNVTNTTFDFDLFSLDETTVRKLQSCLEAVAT
The assay is described as follows: Inhibition of human His-ENL YEATS domain and biotinylated H3K9ac peptide interaction by AlphaScreen assay.

In assay [1] the target is T2, YEATS domain-containing protein 4 (Homo sapiens, UniProt O95619). The assay is described as follows: Inhibition of human His-GAS41 YEATS domain and biotinylated H3K27ac peptide interaction at 20 uM by AlphaScreen assay. For orientation: In Alpha technology, singlet oxygen from a donor bead excites a nearby acceptor bead.
The target in assay [2] is T3, YEATS domain-containing protein 2 (Homo sapiens, UniProt Q9ULM3).
T3 sequence (Q9ULM3 whole entry): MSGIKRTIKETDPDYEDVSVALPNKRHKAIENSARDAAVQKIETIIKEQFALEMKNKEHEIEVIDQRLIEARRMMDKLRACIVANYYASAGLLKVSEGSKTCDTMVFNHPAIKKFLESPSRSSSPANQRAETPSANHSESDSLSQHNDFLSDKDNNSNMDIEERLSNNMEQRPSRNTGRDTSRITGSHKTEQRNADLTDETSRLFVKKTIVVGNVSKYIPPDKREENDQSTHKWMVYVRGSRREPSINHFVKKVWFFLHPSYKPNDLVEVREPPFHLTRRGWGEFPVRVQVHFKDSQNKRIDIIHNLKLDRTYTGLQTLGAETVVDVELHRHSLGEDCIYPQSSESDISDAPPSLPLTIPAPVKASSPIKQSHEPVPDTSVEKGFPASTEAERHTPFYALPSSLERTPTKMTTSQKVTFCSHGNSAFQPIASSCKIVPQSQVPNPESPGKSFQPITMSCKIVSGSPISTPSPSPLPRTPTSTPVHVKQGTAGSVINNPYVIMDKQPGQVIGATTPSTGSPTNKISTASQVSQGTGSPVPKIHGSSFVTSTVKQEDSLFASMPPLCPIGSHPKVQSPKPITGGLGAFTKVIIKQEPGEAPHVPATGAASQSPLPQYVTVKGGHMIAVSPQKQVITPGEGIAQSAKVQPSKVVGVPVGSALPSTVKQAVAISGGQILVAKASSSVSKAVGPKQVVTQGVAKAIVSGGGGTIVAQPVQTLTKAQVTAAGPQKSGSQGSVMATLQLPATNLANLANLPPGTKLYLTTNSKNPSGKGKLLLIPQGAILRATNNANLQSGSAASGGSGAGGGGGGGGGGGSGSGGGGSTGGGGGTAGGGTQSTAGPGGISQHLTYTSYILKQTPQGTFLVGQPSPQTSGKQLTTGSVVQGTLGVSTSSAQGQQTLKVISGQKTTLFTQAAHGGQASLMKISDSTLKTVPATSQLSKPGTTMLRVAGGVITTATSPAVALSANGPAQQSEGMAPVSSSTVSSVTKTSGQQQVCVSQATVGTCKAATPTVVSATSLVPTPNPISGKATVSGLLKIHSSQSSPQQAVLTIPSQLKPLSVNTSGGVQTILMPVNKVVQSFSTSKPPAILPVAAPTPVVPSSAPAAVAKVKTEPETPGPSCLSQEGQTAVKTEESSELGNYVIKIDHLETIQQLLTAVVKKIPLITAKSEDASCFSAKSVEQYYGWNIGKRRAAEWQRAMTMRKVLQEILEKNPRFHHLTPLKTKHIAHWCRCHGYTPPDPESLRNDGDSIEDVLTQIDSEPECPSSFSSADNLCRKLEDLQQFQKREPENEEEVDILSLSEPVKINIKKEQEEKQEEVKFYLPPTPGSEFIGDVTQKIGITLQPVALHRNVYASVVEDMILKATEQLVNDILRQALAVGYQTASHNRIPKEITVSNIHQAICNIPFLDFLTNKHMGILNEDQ
The assay is described as follows: Inhibition of human His-YEATS2 YEATS domain and biotinylated […] peptide interaction by AlphaScreen assay. Summed up:
(§1)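 His-tagged YEATS domains were expressed in E. coli Rosetta-2 (DE3) pLysS and purified on Ni-NTA. Partners were biotinylated peptide on streptavidin donor and Ni2+-chelate acceptor beads: AF9 30 nM with H3K9ac, GAS41 100 nM with H3K27ac, YEATS2 100 nM with H3K27cr. Peptides at 30 nM, buffer 50 mM HEPES pH 7.4, 100 mM NaCl, 0.1% BSA, 0.05% CHAPS. Thirteen-point 3-fold series from 54 μM to 0.1 nM, 4–6 replicates, signal normalised to no-compound control, four-parameter fit.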

Assay [3] addresses T2, YEATS domain-containing protein 4. The assay is described as follows: Inhibition of human His-GAS41 YEATS domain and biotinylated H3K27ac peptide interaction by AlphaScreen assay. Summed up: as §1
Assay [4] concerns the target T4, Protein AF-9 (Homo sapiens) (UniProt P42568).
T4 sequence (whole entry): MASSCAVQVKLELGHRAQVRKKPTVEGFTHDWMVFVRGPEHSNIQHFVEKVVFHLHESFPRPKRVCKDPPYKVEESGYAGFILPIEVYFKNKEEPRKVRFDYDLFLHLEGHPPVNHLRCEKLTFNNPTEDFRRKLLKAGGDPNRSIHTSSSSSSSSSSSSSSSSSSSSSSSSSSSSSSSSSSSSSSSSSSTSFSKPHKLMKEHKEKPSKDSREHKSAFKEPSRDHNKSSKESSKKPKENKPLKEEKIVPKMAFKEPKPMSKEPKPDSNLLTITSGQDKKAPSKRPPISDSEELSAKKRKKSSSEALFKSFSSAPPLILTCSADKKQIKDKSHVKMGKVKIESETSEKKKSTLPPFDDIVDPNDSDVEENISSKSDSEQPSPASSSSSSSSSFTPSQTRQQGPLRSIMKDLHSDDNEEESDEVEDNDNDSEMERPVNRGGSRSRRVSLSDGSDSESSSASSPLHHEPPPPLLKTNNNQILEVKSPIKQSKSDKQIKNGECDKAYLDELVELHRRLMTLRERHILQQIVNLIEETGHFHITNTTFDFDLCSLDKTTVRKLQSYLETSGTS
The assay is described as follows: Inhibition of human His-AF9 YEATS domain and biotinylated H3K9ac peptide interaction at 20 uM by AlphaScreen assay.

Assay [5] addresses T5, YEATS domain-containing protein 2 (Homo sapiens) (UniProt Q9ULM3).
T5 sequence (whole entry): T3 sequence (Q9ULM3 whole entry)
The assay is described as follows: Inhibition of human His-YEATS2 YEATS domain and biotinylated […] peptide interaction at 20 uM by AlphaScreen assay.

Another assay deals with T6, Protein AF-9 (Homo sapiens, UniProt P42568).
T6 sequence (P42568 whole entry): T4 sequence (whole entry)
As to the kind of experiment: Inhibition of human His-AF9 YEATS domain and biotinylated H3K9ac peptide interaction by AlphaScreen assay.

The species named for a further assay is Homo sapiens. The assay is described as follows: Selectivity ratio of IC50 for human His-AF9 YEATS domain to IC50 for human His-ENL YEATS domain.
In assay [6] the target is T7, Protein ENL (Homo sapiens) (UniProt Q03111).
T7 sequence (whole entry): T1 sequence (Q03111 whole entry)
As to the kind of experiment: Inhibition of human His-ENL YEATS domain and biotinylated H3K9ac peptide interaction at 5 uM by AlphaScreen assay.

T2 sequence (O95619 whole entry, the tested form may be a part): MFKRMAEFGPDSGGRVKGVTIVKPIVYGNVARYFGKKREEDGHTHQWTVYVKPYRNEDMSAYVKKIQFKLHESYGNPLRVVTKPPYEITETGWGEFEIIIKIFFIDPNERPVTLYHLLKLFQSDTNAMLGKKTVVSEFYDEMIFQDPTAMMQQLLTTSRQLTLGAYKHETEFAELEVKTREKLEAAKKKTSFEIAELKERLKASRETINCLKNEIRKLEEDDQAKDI

By IC50 is commonly meant the point on the concentration scale where inhibition reaches its midpoint. Low readings indicate inhibition by little substance, high ones a need for much substance. `O=C(NCc1ccc(CNc2nc(F)ccc2F)cc1)c1ccc2nncn2c1` gave an IC50 at Protein ENL of more than 2000 nM.

In the case of `O=C(NCc1ccc(CN2CCC2)cc1)c1ccn2cnnc2c1`, the IC50 at Protein ENL is more than 5000 nM.

Consider `Cc1cc2ncc(C(=O)NCc3ccc(CN4CCC4)cc3)cn2n1`, for which the IC50 at Protein ENL was more than 5000 nM.

`CC(C)(C)C1CCN1Cc1ccc(CNC(=O)c2ccc3nncn3c2)cc1` (stereo not drawn) yielded an IC50 against Protein ENL of 264 nM.

`O=C(NCc1ccc(CNc2ccc(F)cn2)cc1)c1ccc2nncn2c1` had an IC50 against Protein ENL of more than 5000 nM.

As for `CC1CCN1Cc1ccc(CNC(=O)c2ccc3nncn3c2)cc1` (stereo not drawn), on Protein ENL, the IC50 is 185 nM.

For `CC(C)C1CCN1Cc1ccc(CNC(=O)c2ccc3nncn3c2)cc1` (stereo not drawn), on Protein ENL, the IC50 is 266 nM.

As to `O=C(NCc1ccc(CN2CCCCC2)cc1)c1ccc2nncn2c1`, half-maximal inhibition against Protein ENL (IC50) was put at 636 nM.

Regarding `O=C(NCc1ccc(CN2CCC2)cc1)c1ccc2nncn2c1`, the inhibition result in assay [1], in [4] and in assay [5] was “Active” throughout. Moreover, the IC50 in assay [2] is 18500 nM; in assay [3], more than 54000 nM.

Molecule `O=C(NCc1ccc(CN2CCOCC2)cc1)c1ccc2nncn2c1` returned an IC50 against Protein ENL of 891 nM.

For `O=C(NCc1cccc(CN2CCC2)c1)c1ccc2nncn2c1`, it took 202 nM to reach half-maximal inhibition against Protein ENL (IC50).

On to `CC(C)c1cnc(NCc2ccc(CNC(=O)c3ccc4nncn4c3)cc2)nc1`, for which the IC50 on Protein ENL is more than 1000 nM.

In the case of `O=C(NCc1ccc(CNc2ncc(F)cn2)cc1)c1ccc2nncn2c1`, the inhibition result in [1], in [4] and in assay [5] was “Active” in each case. Further, the IC50 in assay [2] is more than 54000 nM; on Protein AF-9, 729 nM; in assay [3], more than 54000 nM.

For the molecule `O=C(NCc1ccc(CN2CCC2)cc1)c1ccc2ncnn2c1`, the IC50 against Protein ENL was more than 5000 nM.

With `CC(NC(=O)c1ccc2nncn2c1)c1ccc(CN2CCC2)cc1` (stereo not drawn), on Protein ENL, the IC50 is more than 1000 nM.

Regarding `CSc1ccc(CNC(=O)c2ccc3nncn3c2)cc1`, the inhibition result in assay [1], in [4], in [5] and in assay [6] was “Active” throughout. Further, the Ratio in the assay listed under Homo sapiens was 4. The IC50 in assay [2] is more than 54000 nM; against Protein AF-9 it was 1850 nM; in [3] it was more than 54000 nM; against Protein ENL, 230 nM.
